In ChEMBL document CHEMBL4190262, “Tuning of β-glucosidase and α-galactosidase inhibition by generation and in situ screening of a library of pyrrolidine-triazole hybrid molecules” (Eur J Med Chem, 2017):

Legend:
[1] = target: T1, Alpha-galactosidase A (Homo sapiens) (UniProt P06280); experiment: Inhibition of human lysosomal alpha-galactosidase A at 1 mM using 4-methylumbelliferyl-alpha-D-galactopyranoside as substrate preincubated for 45 mins followed by substrate addition measured after 30 mins by fluorescence spectroscopic method relative to control
T1 sequence (whole entry): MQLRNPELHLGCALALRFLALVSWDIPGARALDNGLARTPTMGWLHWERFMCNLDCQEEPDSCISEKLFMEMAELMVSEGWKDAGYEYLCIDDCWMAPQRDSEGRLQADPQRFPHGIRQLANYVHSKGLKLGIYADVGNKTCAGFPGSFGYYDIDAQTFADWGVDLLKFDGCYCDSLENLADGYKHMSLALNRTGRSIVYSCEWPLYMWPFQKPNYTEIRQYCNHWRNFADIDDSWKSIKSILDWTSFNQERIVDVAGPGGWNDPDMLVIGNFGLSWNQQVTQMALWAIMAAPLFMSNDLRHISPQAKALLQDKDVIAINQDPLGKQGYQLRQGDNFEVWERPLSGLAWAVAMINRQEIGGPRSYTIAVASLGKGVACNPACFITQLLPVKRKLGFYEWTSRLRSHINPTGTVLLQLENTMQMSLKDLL
Summary of the method: (§1)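 Enzyme in 100 mM McIlvaine buffer pH 5.2 with 0.25% sodium taurocholate and 0.1% Triton X-100, with inhibitor. Preincubated at 0 °C for 45 min, then started with 3 mM 4-methylumbelliferyl glycoside substrate solution and incubated 30 min at 37 °C. Stopped with 400 mM glycine-NaOH pH 10.6. 4-Methylumbelliferone fluorescence read at ex 362/em 450 nm.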

Alpha-galactosidase = Alpha-galactosidase (Coffea arabica, UniProt Q42656); experiment: Inhibition of coffee beans alpha-galactosidase using p-nitrophenyl glycopyranoside preincubated for 5 mins followed by substrate addition measured after 20 mins by visible absorption spectroscopic method
Summary of the method: (§2)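 IC50 determined only for compounds giving ≥80% inhibition at 1 mM, read from plots of % inhibition versus inhibitor concentration. p-Nitrophenyl glycopyranoside substrate (10 mM solution) at the enzyme's optimal pH, with 0.01–0.5 units/mL enzyme. 5 min rt preincubation with enzyme, then 20 min at 37 °C. Borate stop (pH 9.8), absorbance at 405 nm. Duplicates averaged.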

[2] = Selectivity ratio of IC50 for human lysosomal alpha-galactosidase A to IC50 for coffee beans alpha-galactosidase
[3] = Inhibition of bovine liver beta-glucosidase using p-nitrophenyl glycopyranoside preincubated for 5 mins followed by substrate addition measured after 20 mins by visible absorption spectroscopic method; design: species or system Bos taurus; summary of the method: as §2
[4] = target: Alpha-galactosidase (Coffea arabica) (UniProt Q42656); experiment: Inhibition of coffee beans alpha-galactosidase at 50 uM using p-nitrophenyl glycopyranoside preincubated for 5 mins followed by substrate addition measured after 20 mins by visible absorption spectroscopic method relative to control
Summary of the method: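 Crude triazoles from in situ CuAAC (ascorbate/CuSO4, 24 h rt, water-diluted) were screened at 50 μM per well, assuming full conversion. Enzyme was coffee bean α-galactosidase at pH 6, 37 °C, with p-nitrophenyl glycoside substrate and 405 nm read-out. Blanks of CuSO4, ascorbate and each alkyne were run.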

Alpha-galactosidase A = target: T2, Alpha-galactosidase A (Homo sapiens, UniProt P06280); experiment: Inhibition of human lysosomal alpha-galactosidase A using 4-methylumbelliferyl-alpha-D-galactopyranoside as substrate preincubated for 45 mins followed by substrate addition measured after 30 mins by fluorescence spectroscopic method; summary of the method: as §1
T2 sequence (P06280 whole entry): T1 sequence (whole entry)

Alpha-galactosidase (Coffea arabica), sequence (Q42656 16-378 limits assumed): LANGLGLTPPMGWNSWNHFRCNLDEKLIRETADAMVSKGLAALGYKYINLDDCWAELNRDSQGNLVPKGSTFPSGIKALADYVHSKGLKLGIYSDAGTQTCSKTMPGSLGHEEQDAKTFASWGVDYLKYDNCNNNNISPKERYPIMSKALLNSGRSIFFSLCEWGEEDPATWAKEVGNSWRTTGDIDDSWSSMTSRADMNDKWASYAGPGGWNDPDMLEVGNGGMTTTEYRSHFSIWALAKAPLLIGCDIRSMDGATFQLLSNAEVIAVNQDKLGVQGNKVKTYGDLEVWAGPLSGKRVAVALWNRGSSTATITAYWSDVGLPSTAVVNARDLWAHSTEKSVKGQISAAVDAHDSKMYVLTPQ
Alpha-galactosidase, sequence (Q42656 whole entry): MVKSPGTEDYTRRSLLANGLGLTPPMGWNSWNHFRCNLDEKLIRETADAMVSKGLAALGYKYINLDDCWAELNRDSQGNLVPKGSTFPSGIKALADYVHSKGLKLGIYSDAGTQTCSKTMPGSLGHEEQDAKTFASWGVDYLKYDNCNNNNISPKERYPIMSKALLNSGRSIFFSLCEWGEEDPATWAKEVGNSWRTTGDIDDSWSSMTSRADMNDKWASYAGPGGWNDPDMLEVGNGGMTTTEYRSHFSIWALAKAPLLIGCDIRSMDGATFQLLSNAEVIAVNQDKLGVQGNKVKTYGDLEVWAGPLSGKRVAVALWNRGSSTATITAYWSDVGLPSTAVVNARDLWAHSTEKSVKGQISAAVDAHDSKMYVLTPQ

SMILES | inhibition [1] [%] | IC50 (Alpha-galactosidase) [µM] | Ratio IC50 [2] | IC50 [3] [µM] | inhibition [4] [%] | IC50 (Alpha-galactosidase A) [µM]
O[C@@H]1[C@H](O)CN[C@H]1Cn1cc(-c2ccccc2)nn1 | < 50 | – | – | – | – | –
O[C@@H]1[C@H](O)CN[C@@H]1Cn1cc(-c2ccccc2)nn1 | – | 14 | 10 | 240 | 62 | 171
